Source: ChEMBL document CHEMBL3351508, “Second-generation antibacterial benzimidazole ureas: discovery of a preclinical candidate with reduced metabolic liability” (J Med Chem, 2014)
Converted amounts (≈) assume the structure as drawn. Each block holds one compound with its values, some of them ahead of it.

What was measured:
[1] = tested on: Streptococcus pneumoniae; assay: Antibacterial activity against Streptococcus pneumoniae ATCC 10015 by CLSI method; type: functional
In short: (§1)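 Broth microdilution MIC in liquid medium following CLSI methods, with ATCC strains. Each run was accepted only if comparator antibiotics fell within their recommended quality-control ranges for the appropriate ATCC strain.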

[2] = species on record: Rattus norvegicus; assay: Drug metabolism in rat assessed as reactive metabolites as rat liver protein binding per mg of protein at 100 uCi for 6 days measured on day 7; type: ADME, organism-based; details: in vivo, 144 h
In short: (§2)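 Male rats were dosed with unlabeled compound at 90 mg/kg for 6 or 13 days, then given 100 μCi ¹⁴C-labeled compound on day 7 or 14 and killed 4 h later. Liver S9 (9000g) was washed with acetonitrile until free of unbound label and the pellet dissolved in 1 N NaOH at 60 °C. Radioactivity was counted by scintillation, normalized to Bradford protein, and expressed as pmol/mg.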

[3] = tested on: Enterococcus faecalis; assay: Antibacterial activity against Enterococcus faecalis ATCC 29212 by CLSI method; type: functional; in short: as §1
[4] = tested on: Staphylococcus epidermidis; assay: Antibacterial activity against Staphylococcus epidermidis ATCC 12228 by CLSI method; type: functional; in short: as §1
[5] = tested on: Enterococcus faecium; assay: Antibacterial activity against Enterococcus faecium ATCC 49624 by CLSI method; type: functional; in short: as §1
[6] = Inhibition of Staphylococcus aureus DNA topoisomerase-4 C2E2 using pBR322 plasmid DNA as substrate by coupled enzyme reaction assay
[7] = tested on: Haemophilus influenzae; assay: Antibacterial activity against Haemophilus influenzae ATCC 49247 by CLSI method; type: functional; in short: as §1
[8] = tested on: Moraxella catarrhalis; assay: Antibacterial activity against Moraxella catarrhalis ATCC 25238 by CLSI method; type: functional; in short: as §1
[9] = tested on: Staphylococcus aureus; assay: Antibacterial activity against Staphylococcus aureus ATCC 29213 by CLSI method in presence of human 50% serum; type: functional; in short: as §1
[10] = tested on: Staphylococcus aureus; assay: Antibacterial activity against Staphylococcus aureus ATCC 29213 by CLSI method; type: functional; in short: as §1
[11] = species on record: Rattus norvegicus; assay: Drug metabolism in rat assessed as reactive metabolites as rat liver protein binding per mg of protein at 100 uCi for 13 days measured on day 14; type: ADME, organism-based; details: in vivo, 312 h; in short: as §2
[12] = tested on: Staphylococcus aureus; assay: Antibacterial activity against methicillin-susceptible Staphylococcus aureus ATCC 29213 infected in mouse thigh assessed reduction in colony forming unit at 25 mg/kg, po bid after 72 hrs; type: functional
[13] = Drug metabolism in rat assessed as metabolites in bile at 30 mg/kg, po; type: ADME, organism-based; parameters: dose 30 mg/kg, route oral; details: in vivo
[14] = Drug metabolism in rat assessed as metabolites in urine at 30 mg/kg, po; type: ADME, organism-based; parameters: dose 30 mg/kg, route oral; details: in vivo
[15] = Drug metabolism in rat assessed as metabolites in feces at 30 mg/kg, po; type: ADME, organism-based; parameters: dose 30 mg/kg, route oral; details: in vivo
[16] = biological target: T1, Cytochrome P450 2C8 (Homo sapiens, UniProt P10632); assay: Drug metabolism in recombinant CYP2C8 (unknown origin) at 1 uM after 30 mins; type: ADME; details: recombinant enzyme, 0.5 h
T1 sequence (P10632 whole entry): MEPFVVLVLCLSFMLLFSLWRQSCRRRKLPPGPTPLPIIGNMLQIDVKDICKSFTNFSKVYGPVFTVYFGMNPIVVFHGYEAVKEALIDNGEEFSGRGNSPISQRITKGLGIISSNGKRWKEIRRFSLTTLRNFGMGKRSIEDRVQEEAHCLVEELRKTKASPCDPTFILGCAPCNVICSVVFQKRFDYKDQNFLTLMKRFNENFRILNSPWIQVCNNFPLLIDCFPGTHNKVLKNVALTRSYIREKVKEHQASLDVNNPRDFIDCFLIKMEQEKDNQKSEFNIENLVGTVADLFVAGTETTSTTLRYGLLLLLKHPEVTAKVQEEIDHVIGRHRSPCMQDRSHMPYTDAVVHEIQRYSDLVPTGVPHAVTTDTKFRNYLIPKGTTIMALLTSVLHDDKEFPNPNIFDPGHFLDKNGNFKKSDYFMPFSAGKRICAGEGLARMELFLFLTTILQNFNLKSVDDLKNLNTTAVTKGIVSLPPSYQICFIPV
In short: (§3)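 Parent at 1 and 10 μM was incubated with individual recombinant CYP supersomes, with and without NADPH, for 0, 15 and 30 min. Formation of the imine metabolite was quantified by LC-MS/MS.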

[17] = biological target: T2, Cytochrome P450 2B6 (Homo sapiens, UniProt P20813); assay: Drug metabolism in recombinant CYP2B6 (unknown origin) at 1 uM after 30 mins; type: ADME; details: recombinant enzyme, 0.5 h; in short: as §3
T2 sequence (P20813 whole entry): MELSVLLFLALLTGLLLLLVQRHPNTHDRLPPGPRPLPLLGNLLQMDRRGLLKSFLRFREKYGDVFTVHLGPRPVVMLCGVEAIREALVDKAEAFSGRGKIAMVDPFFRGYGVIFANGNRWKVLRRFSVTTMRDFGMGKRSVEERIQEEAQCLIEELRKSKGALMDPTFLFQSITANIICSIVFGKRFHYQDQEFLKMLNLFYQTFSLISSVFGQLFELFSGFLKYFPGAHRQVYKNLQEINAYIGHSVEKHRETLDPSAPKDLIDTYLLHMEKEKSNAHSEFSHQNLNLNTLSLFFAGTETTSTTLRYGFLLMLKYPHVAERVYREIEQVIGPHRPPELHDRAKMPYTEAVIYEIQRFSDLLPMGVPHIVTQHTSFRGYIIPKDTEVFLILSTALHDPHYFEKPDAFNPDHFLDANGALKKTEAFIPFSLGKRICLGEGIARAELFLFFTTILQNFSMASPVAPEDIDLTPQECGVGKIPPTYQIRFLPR

[18] = tested on: Plasma; assay: Drug metabolism in rat assessed as metabolites in plasma at 30 mg/kg, po; type: ADME, organism-based; parameters: dose 30 mg/kg, route oral; details: in vivo
[19] = biological target: DNA gyrase (Escherichia coli, UniProt P0AES4+P0AES6); assay: Inhibition of […] Escherichia coli DNA gyrase A2B2 using pBR322 plasmid DNA as substrate by coupled enzyme reaction assay; type: protein-complex assay
[20] = biological target: Cytochrome P450 2C19 (Homo sapiens, UniProt P33261); assay: Drug metabolism in recombinant CYP2C19 (unknown origin) at 1 uM after 30 mins; type: ADME; details: recombinant enzyme, 0.5 h; in short: as §3
[21] = biological target: Cytochrome P450 2C9 (Homo sapiens, UniProt P11712); assay: Drug metabolism in recombinant CYP2C9 (unknown origin) at 1 uM after 30 mins; type: ADME; details: recombinant enzyme, 0.5 h; in short: as §3
Sequence of Cytochrome P450 2C9 (P11712 whole entry): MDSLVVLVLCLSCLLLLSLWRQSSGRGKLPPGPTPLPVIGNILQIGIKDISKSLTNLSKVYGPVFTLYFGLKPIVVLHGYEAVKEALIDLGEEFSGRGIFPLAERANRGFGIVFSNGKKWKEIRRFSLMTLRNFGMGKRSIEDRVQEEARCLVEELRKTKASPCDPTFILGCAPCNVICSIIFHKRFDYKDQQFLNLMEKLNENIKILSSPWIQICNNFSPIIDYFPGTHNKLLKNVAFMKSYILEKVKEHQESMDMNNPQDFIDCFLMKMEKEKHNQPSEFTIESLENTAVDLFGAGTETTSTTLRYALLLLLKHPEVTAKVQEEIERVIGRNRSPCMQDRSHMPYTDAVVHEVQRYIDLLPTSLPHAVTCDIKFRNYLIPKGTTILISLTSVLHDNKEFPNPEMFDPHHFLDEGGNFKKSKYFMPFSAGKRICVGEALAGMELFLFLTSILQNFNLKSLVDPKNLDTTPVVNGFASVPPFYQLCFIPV

Sequence of Cytochrome P450 2C19 (P33261 whole entry): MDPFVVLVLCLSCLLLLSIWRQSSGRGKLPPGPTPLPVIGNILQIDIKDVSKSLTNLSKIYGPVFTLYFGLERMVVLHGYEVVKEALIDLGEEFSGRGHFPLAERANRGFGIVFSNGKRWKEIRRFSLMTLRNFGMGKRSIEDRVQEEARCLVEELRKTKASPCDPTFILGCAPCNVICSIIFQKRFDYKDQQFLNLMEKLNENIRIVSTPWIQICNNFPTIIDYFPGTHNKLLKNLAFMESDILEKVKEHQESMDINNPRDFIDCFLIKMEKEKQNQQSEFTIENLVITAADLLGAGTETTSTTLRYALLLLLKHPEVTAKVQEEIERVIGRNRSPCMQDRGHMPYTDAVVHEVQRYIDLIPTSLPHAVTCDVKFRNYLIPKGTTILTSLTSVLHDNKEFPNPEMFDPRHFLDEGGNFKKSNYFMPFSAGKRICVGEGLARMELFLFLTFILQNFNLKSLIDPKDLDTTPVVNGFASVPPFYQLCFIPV

MIC [1]: ≤ 0.008 µg/mL
Drug metabolism [2]: < 5 pmol
MIC [3]: 0.032 µg/mL (≈ 0.0747 µM)
MIC [4]: ≤ 0.008 µg/mL
MIC [5]: 0.125 µg/mL (≈ 0.292 µM)
MIC [7]: 0.5 µg/mL (≈ 1.17 µM)
MIC [8]: ≤ 0.016 µg/mL
MIC [9]: 0.25 µg/mL
MIC [10]: 0.032 µg/mL (≈ 0.0747 µM)
Drug metabolism [11]: < 5 pmol
SMILES: CCNC(=O)Nc1nc2cc(-c3cnc(C(C)(C)O)nc3)c(F)c([C@H]3CCCO3)c2[nH]1
Ki [6]: 9 nM

MIC [1]: ≤ 0.008 µg/mL
MIC [3]: < 0.008 µg/mL
Drug metabolism [13]: metabolite_notdetected
Drug metabolism [14]: metabolite_notdetected
Drug metabolism [15]: metabolite_notdetected
MIC [7]: 1 µg/mL (≈ 2.65 µM)
Drug metabolism [16]: metabolite_notdetected
Drug metabolism [17]: metabolite_notdetected
MIC [9]: 0.25 µg/mL
Drug metabolism [18]: metabolite_notdetected
Ki [19]: 5 nM
MIC [10]: 0.016 µg/mL (≈ 0.0424 µM)
Drug metabolism [20]: metabolite_notdetected
Drug metabolism [21]: metabolite_notdetected
SMILES: CCNC(=O)Nc1nc2cc(-c3cncc(F)c3)cc(-c3ncccn3)c2[nH]1
log10cfu [12]: >4
Ki [6]: < 6 nM
